Reference: ChEMBL document CHEMBL4145684 (J Med Chem, 2018)

Test system: Rattus norvegicus
Test: Reduction in uterine wet weight in ethynyl estradiol-stimulated CD-IGS rat at 200 mg/kg, po dosed daily for 3 days by gavage followed 15 mins later by 0.1 mg/kg, po ethynyl estradiol and measured 24 hrs after last dose by immature rat uterine wet weight assay
Assay type: functional
Procedure, shortened: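 Female immature CD-IGS rats, 21 days old on arrival. Compound or vehicle was given orally by gavage once daily for 3 days, and oral ethynyl estradiol at 0.1 mg/kg followed each dose by 15 min. On day 4, 24 h after dosing, plasma was taken for PK, then the uterus was removed and weighed. % reduction = 100 × (VehicleEE − Cpd)/(VehicleEE − Vehicle).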

## C[C@]12CC[C@@H]3c4ccc(O)cc4C[C@@H](CCCCCCCCC[S+]([O-])CCCC(F)(F)C(F)(F)F)[C@H]3[C@@H]1CC[C@@H]2O (stereo partly specified) [FULVESTRANT]
  inhibition (INH): 110%
